Test results as given in ChEMBL document CHEMBL3351994, “Synthesis and biological evaluation of novel millepachine derivatives as a new class of tubulin polymerization inhibitors” (J Med Chem, 2014).

Tests used:
[1] = Antiproliferative activity against adriamycin resistant human MCF7/ADR cells assessed as inhibition of cell proliferation after 48 hrs by MTT assay; type: functional, cell-based; details: NCI/ADR-RES
How it was run: (§1)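 Cells grown at 37 °C in humidified 5% CO2. K562, C26 and HCT lines in RPMI-1640; other lines in DMEM; both media with 10% FBS, penicillin and streptomycin. 1000 cells/well seeded, incubated overnight, then compound at various doses for 48 h. MTT added for 4 h, formazan dissolved in DMSO, absorbance read at 590 nm. IC50 from dose–response curves, mean ± SEM of at least three independent experiments.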

[2] = tested on: Mus musculus; assay: Toxicity in human HepG2 cells xenografted Balb/C mouse assessed as body weight changes at 5 mg/kg, iv dosed every 2 days for 11 days; type: organism-based; set-up: dose 5 mg/kg, route intravenous; details: in vivo
How it was run: (§2)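 Xenografts: 5 × 10^6 tumour cells injected sc in right armpit/flank of 5−6-week-old female mice; at 100 mm3 tumour volume, randomized (6 per group) and dosed in vehicle of 2.5% Tween-80 and 2.5% ethanol; body weights and caliper tumour volumes recorded every 2 days, toxicity signs and mortality daily.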

[3] = tested on: HepG2; assay: Antitumor activity against human HepG2 cells xenografted in Balb/C mouse assessed as tumor mass changes at 5 mg/kg, iv dosed every 2 days for 11 days; type: functional
How it was run: (§3)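 Female Balb/c or athymic nude mice, 5–6 weeks old. 5 × 10^6 cells in HBSS implanted sc in the right flank/armpit. Treatment began at tumor volume 100 mm3, 6 mice per group; vehicle was 2.5% Tween-80 and 2.5% ethanol. Tumor volume (π/6 × L × W²) and body weight measured every 2 days. Inhibition = (1 − treated/control tumor weight) × 100%.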

[4] = tested on: Mus musculus; assay: Toxicity in human HepG2 cells xenografted Balb/C mouse assessed as mortality level at 5 mg/kg, iv dosed every 2 days for 11 days; type: organism-based; set-up: dose 5 mg/kg, route intravenous; details: in vivo
How it was run: (§4)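 Female Balb/C or athymic nude mice, 5−6 weeks old, implanted sc in the right flank/armpit with 5 × 10^6 cells in HBSS. Once tumors reached 100 mm3, mice were randomized (6 per group) and dosed with vehicle (2.5% Tween-80, 2.5% ethanol) or drug. Toxicity signs and mortality observed daily. Body weight and caliper tumor volume measured every 2 days.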

[5] = tested on: AGS; assay: Antiproliferative activity against human AGS cells assessed as inhibition of cell proliferation after 48 hrs by MTT assay; type: functional, cell-based; how it was run: as §1
[6] = Antitumor activity against cisplatin-resistant human […] cells xenografted in Balb/C mouse assessed as tumor mass changes at 5 mg/kg, iv dosed every 4 days for 4 days; type: functional, A2780cisR; how it was run: as §3
[7] = Antiproliferative activity against taxol resistant human […] cells assessed as inhibition of cell proliferation after 48 hrs by MTT assay; type: functional, cell-based; details: A2780, 48 h; how it was run: as §1
[8] = tested on: MCF7; assay: Antiproliferative activity against human MCF7 cells assessed as inhibition of cell proliferation after 48 hrs by MTT assay; type: functional, cell-based; details: MCF7, 48 h; how it was run: as §1
[9] = tested on: Mus musculus; assay: Toxicity in cisplatin-resistant human […] cells xenografted Balb/C mouse assessed as body weight changes at 5 mg/kg, iv dosed every 4 days for 4 days; type: organism-based, A2780cisR; set-up: dose 5 mg/kg, route intravenous; details: in vivo, 96 h; how it was run: as §2
[10] = tested on: Mus musculus; assay: Toxicity in mouse C26 cells xenografted Balb/C mouse assessed as mortality level at 5 mg/kg, iv dosed every 4 days for 4 days; type: organism-based; set-up: dose 5 mg/kg, route intravenous; details: in vivo, 96 h; how it was run: as §4
[11] = Antiproliferative activity against human DLD1 cells assessed as inhibition of cell proliferation after 48 hrs by MTT assay; type: functional, cell-based; details: DLD-1, 48 h; how it was run: as §1
[12] = tested on: Mus musculus; assay: Toxicity in mouse C26 cells xenografted Balb/C mouse assessed as body weight changes at 5 mg/kg, iv dosed every 4 days for 4 days; type: organism-based; set-up: dose 5 mg/kg, route intravenous; details: in vivo, 96 h; how it was run: as §2
[13] = tested on: U-251; assay: Antiproliferative activity against human U251 cells assessed as inhibition of cell proliferation after 48 hrs by MTT assay; type: functional, cell-based; details: U-251, 48 h; how it was run: as §1
[14] = tested on: HepG2; assay: Antiproliferative activity against human HepG2 cells assessed as inhibition of cell proliferation after 48 hrs by MTT assay; type: functional, cell-based; how it was run: as §1
[15] = Antiproliferative activity against taxol resistant human HCT8 cells assessed as inhibition of cell proliferation after 48 hrs by MTT assay; type: functional, cell-based; details: HCT-8, 48 h; how it was run: as §1
[16] = Antiproliferative activity against human A2780S cells assessed as inhibition of cell proliferation after 48 hrs by MTT assay; type: functional, cell-based; details: A2780, 48 h
How it was run: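 Cells grown in DMEM with 10% FBS, penicillin/streptomycin at 37 °C, 5% CO2. 1000 cells/well seeded, incubated overnight, then exposed to various doses for 48 h. MTT added for 4 h, formazan dissolved in DMSO, absorbance read at 590 nm. IC50 = concentration inhibiting proliferation by 50%, mean ± SEM of dose–response curves from at least three independent experiments.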

[17] = Antitumor activity against mouse C26 cells xenografted in Balb/C mouse assessed as tumor mass changes at 5 mg/kg, iv dosed every 4 days for 4 days; type: functional; how it was run: as §3
[18] = Antiproliferative activity against mouse C26 cells assessed as inhibition of cell proliferation after 48 hrs by MTT assay; type: functional, cell-based; details: C26, 48 h; how it was run: as §1
[19] = tested on: NCI-H358; assay: Antiproliferative activity against human NCI-H358 cells assessed as inhibition of cell proliferation after 48 hrs by MTT assay; type: functional, cell-based; details: NCI-H358, 48 h; how it was run: as §1
[20] = Antiproliferative activity against human HCT15 cells assessed as inhibition of cell proliferation after 48 hrs by MTT assay; type: functional, cell-based; details: HCT-15, 48 h; how it was run: as §1
[21] = tested on: Mus musculus; assay: Toxicity in cisplatin-resistant human […] cells xenografted Balb/C mouse assessed as mortality level at 5 mg/kg, iv dosed every 4 days for 4 days; type: organism-based, A2780cisR; set-up: dose 5 mg/kg, route intravenous; details: in vivo, 96 h; how it was run: as §4
[22] = tested on: Mus musculus; assay: Toxicity in human A2780S cells xenografted Balb/C mouse assessed as body weight changes at 10 mg/kg, iv dosed every 2 days for 8 days; type: organism-based, A2780; set-up: dose 10 mg/kg, route intravenous; details: in vivo; how it was run: as §2
[23] = tested on: HepG2; assay: Antitumor activity against human HepG2 cells xenografted in Balb/C mouse assessed as tumor mass changes at 25 mg/kg, po dosed every 2 days for 11 days; type: functional; how it was run: as §3
[24] = Antitumor activity against human A2780S cells xenografted in Balb/C mouse assessed as tumor mass changes at 10 mg/kg, iv dosed every 2 days for 8 days; type: functional, A2780; how it was run: as §3
[25] = Cmax in rat at 15 mg/kg, po; type: ADME, organism-based; set-up: dose 15 mg/kg, route oral; details: in vivo
How it was run: (§5)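 Rat pharmacokinetics; oral and intravenous dosing, with group sizes of 5, 5 and 4 rats. Parameters derived: systemic clearance, volume of distribution, area under the plasma concentration–time curve, maximum plasma concentration and percent oral bioavailability.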

[26] = Toxicity in iv dosed BALB/c mouse; type: organism-based; details: in vivo
How it was run: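 Maximum tolerated dose in BALB/c mice (SPF, 18−22 g, 6−8 weeks, half female and half male). Graded doses given intravenously, n = 4 per dose. Survival and adverse effects recorded every other day after dosing. MTD defined as the largest dose given before one death occurs.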

[27] = tested on: Rattus norvegicus; assay: Volume of distribution at steady state in rat at 15 mg/kg, po; type: ADME, organism-based; set-up: dose 15 mg/kg, route oral; details: in vivo
[28] = tested on: Mus musculus; assay: Toxicity in human A2780S cells xenografted Balb/C mouse assessed as mortality level at 10 mg/kg, iv dosed every 2 days for 8 days; type: organism-based, A2780; set-up: dose 10 mg/kg, route intravenous; details: in vivo; how it was run: as §4
[29] = tested on: Mus musculus; assay: Toxicity in cisplatin-resistant human […] cells xenografted Balb/C mouse assessed as body weight changes at 10 mg/kg, iv dosed every 2 days for 7 days; type: organism-based, A2780cisR; set-up: dose 10 mg/kg, route intravenous; details: in vivo; how it was run: as §2
[30] = tested on: Mus musculus; assay: Toxicity in cisplatin-resistant human […] cells xenografted Balb/C mouse assessed as mortality level at 10 mg/kg, iv dosed every 2 days for 7 days; type: organism-based, A2780cisR; set-up: dose 10 mg/kg, route intravenous; details: in vivo; how it was run: as §4
[31] = Antitumor activity against cisplatin-resistant human […] cells xenografted in Balb/C mouse assessed as tumor mass changes at 10 mg/kg, iv dosed every 2 days for 7 days; type: functional, A2780cisR; how it was run: as §3
[32] = Solubility in PBS solution by nephelometry; type: physicochemical
How it was run: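 Maximum soluble concentration in PBS, determined by nephelometry.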

[33] = tested on: Mus musculus; assay: Toxicity in human HepG2 cells xenografted Balb/C mouse assessed as mortality level at 25 mg/kg, po dosed every 2 days for 11 days; type: organism-based; set-up: dose 25 mg/kg, route oral; details: in vivo; how it was run: as §4
[34] = tested on: Mus musculus; assay: Toxicity in human HepG2 cells xenografted Balb/C mouse assessed as body weight changes at 25 mg/kg, po dosed every 2 days for 11 days; type: organism-based; set-up: dose 25 mg/kg, route oral; details: in vivo; how it was run: as §2
[35] = Oral bioavailability in rat at 15 mg/kg; type: ADME, organism-based; details: in vivo
[36] = Antitumor activity against mouse C26 cells xenografted in Balb/C mouse assessed as tumor mass changes at 10 mg/kg, iv dosed every 2 days for 8 days; type: functional; how it was run: as §3
[37] = tested on: Rattus norvegicus; assay: Systemic clearance in rat at 15 mg/kg, po; type: ADME, organism-based; set-up: dose 15 mg/kg, route oral; details: in vivo
[38] = tested on: Mus musculus; assay: Toxicity in mouse C26 cells xenografted Balb/C mouse assessed as body weight changes at 10 mg/kg, iv dosed every 2 days for 8 days; type: organism-based; set-up: dose 10 mg/kg, route intravenous; details: in vivo; how it was run: as §2
[39] = Volume of distribution at steady state in rat at 3 mg/kg, iv; type: ADME, organism-based; set-up: dose 3 mg/kg, route intravenous; details: in vivo, read-out: Vdss
[40] = tested on: Mus musculus; assay: Toxicity in mouse C26 cells xenografted Balb/C mouse assessed as mortality level at 10 mg/kg, iv dosed every 2 days for 8 days; type: organism-based; set-up: dose 10 mg/kg, route intravenous; details: in vivo; how it was run: as §4
[41] = tested on: Rattus norvegicus; assay: AUC in rat at 3 mg/kg, iv; type: ADME, organism-based, Plasma; set-up: dose 3 mg/kg, route intravenous; details: in vivo; how it was run: as §5
[42] = tested on: Rattus norvegicus; assay: Systemic clearance in rat at 3 mg/kg, iv; type: ADME, organism-based; set-up: dose 3 mg/kg, route intravenous; details: in vivo
[43] = Cmax in rat at 3 mg/kg, iv; type: ADME, organism-based; set-up: dose 3 mg/kg, route intravenous; details: in vivo; how it was run: as §5
[44] = tested on: Rattus norvegicus; assay: AUC in rat at 15 mg/kg, po; type: ADME, organism-based, Plasma; set-up: dose 15 mg/kg, route oral; details: in vivo; how it was run: as §5

## COc1cccc2c1C(=O)c1c(O)c3c(c(O)c1C2=O)C[C@@](O)(C(=O)CO)C[C@@H]3O[C@H]1C[C@H](N)[C@H](O)[C@H](C)O1.Cl [DOXORUBICIN HYDROCHLORIDE]
[1]
  IC50: 5300 nM
[2]
  Activity: 0.5%
[3]
  Activity: 61%
[4]
  Activity: Non-toxic

## CC(=O)O[C@H]1C(=O)[C@@]2(C)[C@H]([C@H](OC(=O)c3ccccc3)[C@]3(O)C[C@H](OC(=O)[C@H](O)[C@@H](NC(=O)c4ccccc4)c4ccccc4)C(C)=C1C3(C)C)[C@]1(OC(C)=O)CO[C@@H]1C[C@@H]2O [PACLITAXEL]
[5]
  IC50: 8 nM
[6]
  Activity: 69%
[7]
  IC50: 107 nM
[8]
  IC50: 132 nM
[9]
  Activity: -5.6%
[10]
  Activity: Non-toxic
[11]
  IC50: 16 nM
[12]
  Activity: -3.7%
[13]
  IC50: 23 nM
[14]; Homo sapiens, HepG2, 48 h
  IC50: 38 nM
[15]
  IC50: 266 nM
[16]
  IC50: 4 nM
[17]
  Activity: 76%
[18]
  IC50: 210 nM
[19]
  IC50: 2 nM
[20]
  IC50: 24 nM
[21]
  Activity: Non-toxic

## COc1ccc(/C=C/C(=O)c2ccc(OC)c3c2OC(C)(C)C=C3)cc1N.Cl
[22]
  Activity: -2.5%
[23]
  Activity: 78%
[24]
  Activity: 61%
[25]
  Cmax: 449 ng/mL
[26]
  MTD: 250 mg/kg
[27]
  Vdss: 47 L/kg
[28]
  Activity: Non-toxic
[29]
  Activity: 1%
[30]
  Activity: Non-toxic
[31]
  Activity: 51%
[32]
  solubility kinetic: 64 µg/mL
[33]
  Activity: Non-toxic
[34]
  Activity: 7.6%
[35]
  bioavailability: 47%
[36]
  Activity: 86%
[14]; hepg2
  IC50: 9 nM
[37]
  CL: 123 mL/min/kg
[38]
  Activity: 0.8%
[39]
  Vd: 31 L/kg
[40]
  Activity: Non-toxic
[41]
  AUC: 973 ng·h/mL
[42]
  CL: 50 mL/min/kg
[43]
  Cmax: 1510 ng/mL
[44]
  AUC: 2260 ng·h/mL
